The record followed here is ChEMBL document CHEMBL4342467, “Discovery of a Novel Dual-Target Inhibitor of ERK1 and ERK5 That Induces Regulated Cell Death to Overcome Compensatory Mechanism in Specific Tumor Types” (J Med Chem, 2020).

In one experiment the test system is HeLa. Kind of experiment: Antiproliferative activity against human HeLa cells assessed as reduction in cell viability measured after 24 hrs. It is filed as functional, cell-based.
The target of experiment [1] is Mitogen-activated protein kinase 3 (Homo sapiens) (UniProt P27361). The experiment in a line: Inhibition of ERK1 (unknown origin) at 1 uM by Z'-Lyte assay relative to control.
Mitogen-activated protein kinase 3 (Homo sapiens), sequence (P27361 whole entry): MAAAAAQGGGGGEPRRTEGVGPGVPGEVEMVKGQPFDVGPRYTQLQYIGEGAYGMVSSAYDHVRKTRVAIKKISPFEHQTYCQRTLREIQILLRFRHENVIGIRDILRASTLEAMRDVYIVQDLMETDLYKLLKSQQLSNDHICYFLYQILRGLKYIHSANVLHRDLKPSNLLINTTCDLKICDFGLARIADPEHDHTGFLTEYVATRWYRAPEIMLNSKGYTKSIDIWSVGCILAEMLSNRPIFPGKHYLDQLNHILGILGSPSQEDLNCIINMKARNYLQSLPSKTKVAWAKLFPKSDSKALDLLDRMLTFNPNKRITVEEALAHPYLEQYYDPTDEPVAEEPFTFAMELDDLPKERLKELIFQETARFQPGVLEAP
Experiment [2] has as its target Mitogen-activated protein kinase 7 (Homo sapiens) (UniProt Q13164). Kind of experiment: Inhibition of ERK5 in human MKN74 cells harboring ERK1/2 siRNA assessed as reduction in ERK5 phosphorylation at 1 uM by Western blot analysis. The class given is cell-based. Summed up: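 MKN-74 cells were transfected with ERK1/2-specific siRNA or negative-control siRNA, then exposed to compound. ERK1/2, p-ERK1/2, ERK5 and p-ERK5 were read by immunoblotting, with GAPDH as loading control.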

The test system of a further experiment is MKN-74. The experiment in a line: Antiproliferative activity against human MKN74 cells assessed as reduction in cell viability measured after 24 hrs. It is filed as functional, cell-based. The note with it: MKN-74, 24 h.
Another experiment has as its system HL-60. The experiment in a line: Antiproliferative activity against human HL60 cells assessed as reduction in cell viability measured after 24 hrs. It is filed as functional, cell-based. As to conditions: HL-60, 24 h.
For experiment [3], the target named is Mitogen-activated protein kinase 1 (Homo sapiens) (UniProt P28482). The experiment in a line: Inhibition of ERK2 (unknown origin) at 1 uM by Z'-Lyte assay relative to control.
Mitogen-activated protein kinase 1 (Homo sapiens), sequence (P28482 whole entry): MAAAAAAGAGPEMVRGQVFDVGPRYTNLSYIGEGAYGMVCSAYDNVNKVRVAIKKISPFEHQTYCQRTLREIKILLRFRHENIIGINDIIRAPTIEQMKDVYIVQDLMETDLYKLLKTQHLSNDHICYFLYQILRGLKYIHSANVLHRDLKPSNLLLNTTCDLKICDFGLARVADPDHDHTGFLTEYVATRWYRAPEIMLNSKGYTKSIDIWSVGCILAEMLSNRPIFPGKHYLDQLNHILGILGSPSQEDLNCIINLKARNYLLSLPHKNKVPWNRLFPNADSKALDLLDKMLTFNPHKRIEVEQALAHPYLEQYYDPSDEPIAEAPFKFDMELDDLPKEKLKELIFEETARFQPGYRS
For experiment [4], the target named is Mitogen-activated protein kinase 7 (Homo sapiens) (UniProt Q13164). Kind of experiment: Inhibition of ERK5 (unknown origin) at 1 uM by Z'-Lyte assay relative to control.
Mitogen-activated protein kinase 7 (Homo sapiens), sequence (Q13164 2-816 limits assumed): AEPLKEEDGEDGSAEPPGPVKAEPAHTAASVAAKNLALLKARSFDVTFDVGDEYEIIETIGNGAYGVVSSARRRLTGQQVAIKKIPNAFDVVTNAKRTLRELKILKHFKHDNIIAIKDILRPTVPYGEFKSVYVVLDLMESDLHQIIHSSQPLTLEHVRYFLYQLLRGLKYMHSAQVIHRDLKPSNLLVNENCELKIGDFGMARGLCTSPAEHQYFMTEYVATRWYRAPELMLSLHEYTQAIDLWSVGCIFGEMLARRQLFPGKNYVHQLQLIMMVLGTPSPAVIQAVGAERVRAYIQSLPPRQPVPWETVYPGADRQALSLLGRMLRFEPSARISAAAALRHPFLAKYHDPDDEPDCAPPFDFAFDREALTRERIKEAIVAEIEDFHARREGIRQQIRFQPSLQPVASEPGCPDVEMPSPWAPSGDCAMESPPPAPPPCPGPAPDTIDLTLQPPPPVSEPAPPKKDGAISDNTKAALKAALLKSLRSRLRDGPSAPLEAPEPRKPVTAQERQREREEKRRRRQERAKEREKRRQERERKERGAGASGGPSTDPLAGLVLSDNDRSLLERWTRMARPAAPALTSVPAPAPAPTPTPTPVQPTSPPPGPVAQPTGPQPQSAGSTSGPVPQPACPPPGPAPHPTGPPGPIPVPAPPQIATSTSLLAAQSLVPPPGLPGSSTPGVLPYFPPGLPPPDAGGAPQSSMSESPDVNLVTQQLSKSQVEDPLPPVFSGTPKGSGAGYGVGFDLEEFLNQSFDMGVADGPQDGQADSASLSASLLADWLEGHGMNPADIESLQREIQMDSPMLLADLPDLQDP

The source made the active and inactive calls. The calls are words filed in the database; no cut-off is given here.

The term IC50 denotes the midpoint of a concentration-inhibition curve. What is called inhibition is the percentage by which the read-out fell short of the control. Consider `CCOc1cc(N2CCC(O)CC2)ccc1Nc1ncc2c(n1)N(C)c1ccccc1C(=O)N2C`, for which the values for the IC50 in the experiment with HeLa, with MKN-74 and in the experiment with HL-60 were over 50 µM, over 50 µM and 10.6 µM, respectively. The inhibition in experiment [1] and in experiment [3] was under 50% each time. The inhibition entry in experiment [2] was “Active”.

For the compound `O=C(Nc1ccc2[nH]nc(-c3ccncc3)c2c1)[C@@H]1CCN(CC(=O)N2CCN(c3ccc(-c4ncccn4)cc3)CC2)C1`, the IC50 in the experiment on HeLa was over 50 µM; in the experiment on MKN-74, over 50 µM; with HL-60, 1.06 µM. The inhibition in experiment [4] was under 50%; in experiment [1], 98.8%; in experiment [3] it was 99.2%. In experiment [2], the inhibition entry was “inactive”.

Regarding `NC(=O)c1c(NC(=O)c2ccccc2Cl)sc2c1CCN(Cc1c(Cl)cccc1Cl)C2`, the IC50 with HeLa turned out to be 28.8 µM; with MKN-74, 4.74 µM; in the experiment on HL-60, 4.85 µM. Moreover, the inhibition is 61.9% in experiment [4], 57.8% in experiment [1] and 78.1% in experiment [3].

Take `NC(=O)c1c(NC(=O)c2ccc(C(F)(F)F)cc2)sc2c1CCN(Cc1ccc(Cl)cc1Cl)C2`: the IC50 with HeLa was over 50 µM; in the experiment with MKN-74, 10.8 µM; in the experiment with HL-60, 14.8 µM. For the same compound, the inhibition amounted to 40% in experiment [4], 39.6% in experiment [1] and 33.2% in experiment [3].

With `Cc1ccc(C(=O)Nc2sc3c(c2C(N)=O)CCN(C(=S)Nc2cc(C(F)(F)F)cc(C(F)(F)F)c2)C3)cc1`, the 50% inhibitory concentration (IC50) worked out at 17.1 µM in the experiment on HeLa, 14.9 µM with MKN-74 and 11.8 µM in the experiment on HL-60. Moreover, the inhibition in experiment [4] came out at 70.8%; in experiment [1] it was 77.4%; in experiment [3] it was 80.1%.

Regarding `COc1ccccc1NC(=S)N1CCc2c(sc(NC(=O)c3ccccc3I)c2C(N)=O)C1`, the IC50 with HeLa is over 50 µM; in the experiment with MKN-74, 41.8 µM; in the experiment with HL-60 it was over 50 µM. The figures for the inhibition in experiment [4], in experiment [1] and in experiment [3] were 42.8%, 56.1% and 59.6%, respectively.

As to `NC(=O)c1c(NC(=O)c2ccccc2)sc2c1CCN(C(=S)Nc1ccccc1)C2`, the IC50 with HeLa, in the experiment on MKN-74 and in the experiment on HL-60 was over 50 µM in each case. For the same compound, the inhibition in experiment [4] was 61.4%; in experiment [1], 65.8%; in experiment [3], 66.3%.

As for `NC(=O)c1c(NC(=O)c2ccccc2Cl)sc2c1CCN(C(=O)Nc1cc(C(F)(F)F)cc(C(F)(F)F)c1)C2`, the IC50 in the experiment on HeLa amounted to 38.6 µM; in the experiment on MKN-74, 24.3 µM; with HL-60, 26.7 µM. Further, the results for the inhibition in experiment [4], in experiment [1] and in experiment [3] were 80.3%, 91% and 89.2%, respectively.

For the compound `NC(=O)c1c(NC(=O)c2ccccc2I)sc2c1CCN(C(=S)Nc1ccccc1Br)C2`, the values for the IC50 in the experiment with HeLa, with MKN-74 and in the experiment with HL-60 were over 50 µM, 22.4 µM and 18.9 µM, respectively. Moreover, the values for the inhibition in experiment [4], in experiment [1] and in experiment [3] were 85.5%, 82% and 80%, respectively.
